Columns and labels:
Estrogen receptor = target: T1, Estrogen receptor (Homo sapiens, UniProt P03372); assay: Minimum effective concentration required to activate Estrogen receptor 1 (ER alpha); Not detected
T1 sequence (P03372 whole entry): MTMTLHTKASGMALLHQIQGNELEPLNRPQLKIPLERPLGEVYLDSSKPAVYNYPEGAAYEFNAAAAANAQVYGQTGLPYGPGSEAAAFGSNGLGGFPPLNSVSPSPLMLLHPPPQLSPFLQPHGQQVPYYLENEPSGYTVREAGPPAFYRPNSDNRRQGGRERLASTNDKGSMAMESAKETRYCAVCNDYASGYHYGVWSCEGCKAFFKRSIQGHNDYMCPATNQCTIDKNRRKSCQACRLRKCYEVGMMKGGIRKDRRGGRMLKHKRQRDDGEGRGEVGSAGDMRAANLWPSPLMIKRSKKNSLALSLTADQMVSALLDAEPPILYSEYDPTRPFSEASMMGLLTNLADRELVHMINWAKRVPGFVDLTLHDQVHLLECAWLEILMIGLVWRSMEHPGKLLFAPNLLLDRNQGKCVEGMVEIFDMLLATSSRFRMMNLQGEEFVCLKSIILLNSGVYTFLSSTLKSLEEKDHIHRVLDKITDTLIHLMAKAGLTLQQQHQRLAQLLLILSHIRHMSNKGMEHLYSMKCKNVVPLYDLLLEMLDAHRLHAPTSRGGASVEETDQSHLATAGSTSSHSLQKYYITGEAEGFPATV

Estrogen receptor beta = Estrogen receptor beta (Homo sapiens, UniProt Q92731); assay: Minimum effective concentration required to activate Estrogen receptor 2 (ER beta); Not detected
Chain of Estrogen receptor beta (Q92731 whole entry): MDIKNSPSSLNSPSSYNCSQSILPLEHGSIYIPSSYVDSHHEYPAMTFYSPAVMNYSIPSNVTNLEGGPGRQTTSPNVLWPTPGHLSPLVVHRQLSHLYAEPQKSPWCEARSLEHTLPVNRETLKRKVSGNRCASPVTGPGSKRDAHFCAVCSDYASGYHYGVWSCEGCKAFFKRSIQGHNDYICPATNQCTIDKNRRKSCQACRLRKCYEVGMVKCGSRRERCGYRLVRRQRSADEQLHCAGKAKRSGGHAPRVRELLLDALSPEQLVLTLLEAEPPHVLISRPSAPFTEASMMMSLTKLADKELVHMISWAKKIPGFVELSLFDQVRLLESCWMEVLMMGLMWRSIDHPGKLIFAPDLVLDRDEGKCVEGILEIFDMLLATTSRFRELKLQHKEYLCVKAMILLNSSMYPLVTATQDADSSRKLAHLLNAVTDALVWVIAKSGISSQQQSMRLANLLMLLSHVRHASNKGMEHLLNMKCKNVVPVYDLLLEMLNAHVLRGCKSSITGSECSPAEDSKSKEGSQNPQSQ

U2OS (Homo sapiens) = assay: Concentration required for inhibition of U2OS cell growth
[1] = target: T2, Nuclear receptor subfamily 1 group I member 2 (Homo sapiens, UniProt O75469); assay: Minimum effective concentration required to activate pregnane X receptor (PXR)
T2 sequence (O75469 whole entry): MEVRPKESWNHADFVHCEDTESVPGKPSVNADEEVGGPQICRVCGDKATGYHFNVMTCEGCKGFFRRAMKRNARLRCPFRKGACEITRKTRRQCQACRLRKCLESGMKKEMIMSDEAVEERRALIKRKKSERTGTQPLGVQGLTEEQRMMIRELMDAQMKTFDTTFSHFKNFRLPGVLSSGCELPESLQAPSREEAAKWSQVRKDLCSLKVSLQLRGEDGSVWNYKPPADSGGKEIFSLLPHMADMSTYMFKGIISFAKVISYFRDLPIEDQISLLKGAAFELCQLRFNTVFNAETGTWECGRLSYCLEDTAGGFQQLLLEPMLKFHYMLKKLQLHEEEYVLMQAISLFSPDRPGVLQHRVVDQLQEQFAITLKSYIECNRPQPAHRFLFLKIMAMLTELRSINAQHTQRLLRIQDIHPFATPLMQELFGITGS

[2] = target: T2, Nuclear receptor subfamily 1 group I member 2; assay: Minimum effective concentration required to inhibit pregnane X receptor (PXR)
Summary of the method: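 U2OS cells (1 × 10^6 per 10 cm dish) were calcium-phosphate transfected with the receptor expression vector (2 µg; Gal4 fusions for PXR and PPARα), the matching reporter (4 µg) and pCMV-β-galactosidase (4 µg). They were cultured 12 h, PBS-washed, given fresh medium 4 h, trypsinized and exposed to drugs 20 h. Luciferase/CAT activity normalized to β-galactosidase as stimulation index; triplicate cultures.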

[3] = target: T3, Peroxisome proliferator-activated receptor gamma (Homo sapiens) (UniProt P37231); assay: Minimum effective concentration required to inhibit Peroxisome proliferator activated receptor gamma (PPAR gamma)
T3 sequence (whole entry): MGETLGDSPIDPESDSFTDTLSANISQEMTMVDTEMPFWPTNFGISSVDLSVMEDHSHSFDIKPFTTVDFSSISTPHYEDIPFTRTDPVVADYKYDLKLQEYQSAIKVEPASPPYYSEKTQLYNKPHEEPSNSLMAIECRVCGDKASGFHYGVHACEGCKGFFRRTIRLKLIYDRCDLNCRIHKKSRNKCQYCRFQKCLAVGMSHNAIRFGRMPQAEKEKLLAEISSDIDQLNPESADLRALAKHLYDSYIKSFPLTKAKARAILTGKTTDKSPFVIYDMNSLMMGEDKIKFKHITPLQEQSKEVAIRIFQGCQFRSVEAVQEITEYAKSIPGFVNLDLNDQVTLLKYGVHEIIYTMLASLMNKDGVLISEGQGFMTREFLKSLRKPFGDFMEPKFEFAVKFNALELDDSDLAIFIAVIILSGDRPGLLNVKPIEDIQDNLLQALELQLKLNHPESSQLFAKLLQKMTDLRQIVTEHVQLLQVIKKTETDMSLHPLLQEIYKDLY

[4] = target: T3, Peroxisome proliferator-activated receptor gamma (Homo sapiens); assay: Minimum effective concentration required to activate Peroxisome proliferator activated receptor gamma (PPAR gamma)

MEC (Estrogen receptor) | MEC (Estrogen receptor beta) | IC50 (U2OS (Homo sapiens)) [µM] | MEC [1] [µM] | MEC [2] [µM] | MEC [3] [µM] | MEC [4] [µM] | Structure (SMILES)
 |  |  |  | 1 | 3 |  | CC(/C=C/[C@@]1(C)[C@H](C)CCC(=O)[C@@H]1C)=C\Cc1c(O)c(C=O)c(C)c(Cl)c1OC(=O)c1ccccn1
Not Active | Not Active | 1.8 | 1 |  |  |  | COc1c(Cl)c(C)c(C=O)c(O)c1C/C=C(C)/C=C/[C@@]1(C)[C@H](C)CCC(=O)[C@@H]1C
 |  |  |  | 1 | 30 |  | COc1c(C=O)c(C)c(Cl)c(OC(=O)c2ccccn2)c1C/C=C(C)/C=C/[C@@]1(C)[C@H](C)CCC(=O)[C@@H]1C
Not Active | Not Active | 56 | 1 |  |  |  | COc1c(Cl)c(C)c(C(=O)O)c(OC)c1C/C=C(C)/C=C/[C@@]1(C)[C@H](C)CCC(=O)[C@@H]1C
Not Active | Not Active | 3.2 | 1 |  |  | 3 | CCOC(=O)COc1c(Cl)c(C)c(C=O)c(OC)c1C/C=C(C)/C=C/[C@@]1(C)[C@H](C)CCC(=O)[C@@H]1C
 |  |  |  | 3 | 0.3 |  | COc1c(C=O)c(C)c(Cl)c(OC(=O)c2ccncc2)c1C/C=C(C)/C=C/[C@@]1(C)[C@H](C)CCC(=O)[C@@H]1C
Not Active | Not Active | 10 | 1 |  |  |  | COc1c(Cl)c(C)c(C=O)c(OC)c1CC1OC1(C)/C=C/[C@@]1(C)[C@H](C)CCC(=O)[C@@H]1C (some centres not stated)
Not Active | Not Active | 0.6 | 1 |  |  | 10 | CC(/C=C/[C@@]1(C)[C@H](C)CCC(=O)[C@@H]1C)=C\Cc1c(O)c(C=O)c(C)c(Cl)c1OC(=O)CCCC(=O)O
Not Active | Not Active | 56 | 3 |  |  | 3 | COc1c(C=O)c(C)c(Cl)c(OCC(=O)O)c1C/C=C(C)/C=C/[C@@]1(C)[C@H](C)CCC(=O)[C@@H]1C
Not Active | Not Active | 37 | 10 |  |  | 100 | COc1c(C=O)c(C)c(Cl)c(OC(=O)c2cccnc2)c1C/C=C(C)/C=C/[C@@]1(C)[C@H](C)CCC(=O)[C@@H]1C
Not Active | Not Active | 4.7 | 3 |  |  | 10 | CC(/C=C/[C@@]1(C)[C@H](C)CCC(=O)[C@@H]1C)=C\Cc1c(O)c(C=O)c(C)c(Cl)c1OC(=O)c1cccnc1
Not Active | Not Active | 10 | 1 |  |  | 10 | CC(/C=C/[C@@]1(C)[C@H](C)CCC(=O)[C@@H]1C)=C\Cc1c(O)c(C=O)c(C)c(Cl)c1OC(=O)c1ccncc1
Not Active | Not Active | 56 | 30 |  |  | 30 | CC(/C=C/[C@@]1(C)[C@H](C)CCC(=O)[C@@H]1C)=C\Cc1c(O)c(C=O)c(C)c(Cl)c1OCC(=O)O

Further lines, the molecule ahead of its results:

Structure (SMILES) | MEC (Estrogen receptor) | MEC (Estrogen receptor beta) | IC50 (U2OS (Homo sapiens)) [µM] | MEC [1] [µM] | MEC [2] [µM] | MEC [3] [µM] | MEC [4] [µM]
C/C(=C\Cc1c(O)c(C=O)c(C)c(Cl)c1OC(=O)CCCC(=O)O)CC/C=C(\C)[C@@H]1CC(=O)C(C)(C)O1 | Not Active | Not Active | 3.2 | 10 |  |  | 
CC(=O)Oc1c(Cl)c(C)c(C=O)c(O)c1C/C=C(\C)CC/C=C(\C)[C@@H]1CC(=O)C(C)(C)O1 | Not Active | Not Active | 10 | 1 |  |  | 
COc1c(C=O)c(C)c(Cl)c(O)c1C/C=C(C)/C=C/[C@@]1(C)[C@H](C)CCC(=O)[C@@H]1C | Not Active | Not Active | 5.6 | 1 |  |  | 10
C/C(=C\Cc1c(O)c(C=O)c(C)c(Cl)c1OC(=O)c1cccnc1)CC/C=C(\C)[C@@H]1CC(=O)C(C)(C)O1 | Not Active | Not Active | 10 | 10 |  |  | 
Cc1c(Cl)c(O)c2c(c1C=O)OC(C)(/C=C/[C@]1(C)C(C)C(=O)CC[C@H]1C)CC2 (some centres not stated) | Not Active | Not Active | 56 | 3 |  |  | 
COc1c(Cl)c(C)c(C=O)c(O)c1C/C=C(\C)CC/C=C(\C)[C@@H]1CC(=O)C(C)(C)O1 | Not Active | Not Active | 5.6 | 1 |  |  | 
COc1c(C=O)c(C)c(Cl)c(OC(C)=O)c1C/C=C(\C)CC/C=C(\C)[C@@H]1CC(=O)C(C)(C)O1 | Not Active | Not Active | 10 | 1 |  |  | 
Cc1c(C=O)cc2c(c1Cl)OC(C)(/C=C/[C@]1(C)C(C)C(=O)CC[C@H]1C)CC2 (some centres not stated) | Not Active | Not Active | 18 | 1 |  |  | 
COc1c(C=O)c(C)c(Cl)c(O)c1C/C=C(\C)CC/C=C(\C)[C@@H]1CC(=O)C(C)(C)O1 | Not Active | Not Active | 18 | 1 |  |  | 30
C/C(=C\Cc1c(O)c(Cl)c(C)c(C=O)c1O)CC/C=C(\C)[C@@H]1CC(=O)C(C)(C)O1 [ASCOFURANONE] | Not Active | Not Active | 3.2 | 3 |  |  | 
C/C(=C\Cc1c(O)c(C=O)c(C)c(Cl)c1OC(=O)c1ccncc1)CC/C=C(\C)[C@@H]1CC(=O)C(C)(C)O1 | Not Active | Not Active | 10 | 10 |  |  | 
C/C(=C\Cc1c(O)c(C=O)c(C)c(Cl)c1OCC(=O)O)CC/C=C(\C)[C@@H]1CC(=O)C(C)(C)O1 | Not Active | Not Active | 32 | 30 |  |  | 
Cc1c(Cl)c2c(c(O)c1C=O)CC(CC(C)(O)/C=C/[C@@]1(C)[C@H](C)CCC3(OCCO3)[C@@H]1C)O2 (some centres not stated) | Not Active | Not Active | 18 | 3 |  |  | 

Reference: ChEMBL document CHEMBL1145088, “Ascochlorin derivatives as ligands for nuclear hormone receptors” (J Med Chem, 2003)
